A selection: hits, their analogues and other compounds. The true share with any hit is near 3.1%.
OX1R antag-1: antagonists of human orexin 1 receptor (OX1R). AID 485270. inhibition, % at 6.6 µM. hit rate 1.8% among 330,000. OX1R-expressing cells, FRET antagonist read-out. O43613; in the data active = inhibition mostly above about 38%, no sharp cut-off; inactive = mostly below about 40%
GPR7 antag: human neuropeptides B/W receptor 1 antagonism; P48145; GPR7-expressing cells, fluorescence antagonist assay; inhibition, % at 4.4 µM; hit rate 1.1% among 290,000; in the data active = inhibition above about 16%, passing the limit was not always enough;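 note: cells stimulated with the agonist NPW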
Target sequence (P48145 whole entry, looked up): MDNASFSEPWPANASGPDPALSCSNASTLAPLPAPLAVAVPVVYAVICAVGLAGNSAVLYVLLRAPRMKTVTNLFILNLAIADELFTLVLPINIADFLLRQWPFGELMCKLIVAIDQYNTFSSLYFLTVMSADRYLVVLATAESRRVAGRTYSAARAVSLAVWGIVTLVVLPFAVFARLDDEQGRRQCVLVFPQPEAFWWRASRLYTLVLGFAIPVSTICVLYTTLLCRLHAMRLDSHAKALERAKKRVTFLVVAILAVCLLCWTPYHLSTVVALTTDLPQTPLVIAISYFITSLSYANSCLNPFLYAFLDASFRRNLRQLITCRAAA
GalR3 antagonist: human GalR3 antagonism | O60755 | HEK293 GalR3-CNG cAMP membrane potential fluorescence; galR3 body fused to GalR1 C-terminus | inhibition, % at 3 µM | hit rate 0.44% among 360,000;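 active = inhibition above the screen-wide average plus 3 SD, cut at about 13% in these data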;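 note: forskolin and galanin both at EC90 stimulate the cells; cAMP rise reported by CNG channel membrane potential dye signal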
Target sequence (O60755 1-299 limits assumed): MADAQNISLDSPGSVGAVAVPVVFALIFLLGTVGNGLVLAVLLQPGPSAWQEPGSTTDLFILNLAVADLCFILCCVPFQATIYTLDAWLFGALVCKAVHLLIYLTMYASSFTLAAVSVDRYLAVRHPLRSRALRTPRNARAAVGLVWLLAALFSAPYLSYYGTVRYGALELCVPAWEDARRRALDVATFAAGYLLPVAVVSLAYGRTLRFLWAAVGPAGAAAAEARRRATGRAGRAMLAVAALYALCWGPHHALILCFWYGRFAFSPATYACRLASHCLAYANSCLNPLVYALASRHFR
OX1R antag-2: blocks the human orexin 1 receptor. O43613. CHO/OX1R cells, Fluo-8 calcium fluorescence, orexin A. inhibition, % at 5 µM. hit rate 0.43% among 330,000. AID 434989;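 active = inhibition above its plate's threshold, mean inhibition of all tested compounds on the plate plus 3 SD, cut at about 37% in these data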
CHO parental Ca: signal in parental CHO cells, OX1R antagonist counter-screen | parental CHO-K1, ATP-induced calcium, Fluo-8 fluorescence | inhibition, % at 5.6 µM | hit rate 0.63% among 330,000;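 active = inhibition above that plate's mean sample inhibition plus 3 SD, cut at about 26% in these data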
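Material: parental CHO cells / Compound: single nominal dose of 5.6 µM per compound / Signal: Fluo-8 fluorescence / Replicates: singlicate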
GPR7 antag conf: confirmation of human GPR7 antagonists | shares compounds with GPR7 antag | inhibition, % at 4.4 µM | GPR7-expressing cells, calcium fluorescence antagonist mode | AID 1952 | hit rate 52% among 2,400; in the data active = inhibition above about 24%;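 note: stimulated with the GPR7 agonist NPW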
MCHR1 antag: counter-screen for GPR7 antagonists: antagonists of human MCHR1; shares compounds with GPR7 antag; MCHR1-expressing cells, fluorescence antagonist assay; inhibition, % at 4.4 µM; hit rate 62% among 2,400; in the data active = inhibition above about 22%
A number is an active result; n = inactive; x = no result given.

SMILES | OX1R antag-1 | GPR7 antag | GalR3 antagonist | OX1R antag-2 | CHO parental Ca | GPR7 antag conf | MCHR1 antag
O=C(c1cccc(F)c1)N1CCN(C2CCCCC2)CC1 | n | n | n | n | n | x | x
CCCCc1ccc(-c2ccc(Br)cc2)nc1 | n | 30 | n | n | n | n | n
COc1cccc(C=C2SC(=S)NC2=O)c1 | x | x | n | x | x | x | x
CCC(=O)Nc1ccccc1C(=O)OCC(=O)c1ccccc1 | n | n | n | n | n | x | x
CCOC(=O)C1(Cc2ccccc2C)CCCN(C(=O)c2sccc2C)C1 (stereo not drawn) | n | 43 | n | n | n | n | 48
O=C(Nc1ccccc1)Nc1cccc2ccccc12 | n | 37 | n | n | n | n | 22
COc1ccccc1OCCn1cc(C(=O)c2ccco2)c2ccccc21 | n | n | n | n | n | x | x
Cc1cc(S(=O)(=O)Nc2ncnc3sccc23)ccc1F | x | x | n | x | x | x | x
Cc1cc(Nc2ccc(OC(F)F)cc2)cc(=O)n1-c1ccc(OC(F)F)cc1 | x | x | n | x | x | x | x
CCCC(=O)Nc1nc(-c2ccc(OC)cc2)cs1 | n | 22 | n | n | n | 24 | 36
C[C@H](NC(=O)[C@@H]1CCCN1C(=O)[C@@H]1CCCN1C(=O)c1cccc2ccccc12)c1ccccc1 | x | x | n | x | x | x | x
O=C(CCc1nc2ccccc2c(=O)[nH]1)Nc1ccccc1N1CCCCC1 | x | x | n | x | x | x | x
COCCNc1nc(Nc2ccc(C(=O)OC)cc2)c2sccc2n1 | x | x | n | x | x | x | x
COc1ccc(NC(=O)C2Cc3c(-c4cccc(C(N)=O)c4)ccnc3O2)cc1 (stereo not drawn) | x | x | n | x | x | x | x
COc1ccc(N(C)S(=O)(=O)c2cccc(C(=O)N(C)Cc3ccc(C)o3)c2)cc1 | n | 25 | n | n | n | 31 | 26
O=C(c1ccc(F)cc1)N(NC(=O)C(O)(c1ccccc1)c1ccccc1)c1ccccc1 | n | 37 | n | n | n | 46 | 31
COC(=O)N(NC(=O)C(O)(c1ccccc1)c1ccccc1)c1ccccc1 | n | 26 | n | n | n | n | 27
Cc1cccc(N2CC(C(=O)OCC(=O)c3ccc(OC(=O)c4cccs4)cc3)CC2=O)c1C (stereo not drawn) | n | 30 | n | n | n | n | 58
O=C(NCCCC1CCCC1)C1CCC(=O)N(Cc2ccc(Cl)cc2)C1 (stereo not drawn) | n | 28 | n | n | n | n | n
O=C(O)CCn1c(=O)[nH]c(=O)n(CCC(=O)O)c1=O | n | 24 | n | n | n | n | n
COc1ccc2c(c1)C(=O)N(c1ccccc1)C(=O)C2 | n | 28 | n | n | n | n | n
Cc1cccc2cc(CNCC3CCCO3)c(Cl)nc12 (stereo not drawn) | n | 22 | n | n | n | n | n
COC(=O)c1cc2c(c3c4cc(F)ccc4n(S(=O)(=O)c4ccccc4)c13)C(=O)N(Cc1ccccc1)C2 | x | x | n | x | x | x | x
C[C@H](O)[C@@H]1CN2CCc3ccc(-c4ccc5c(c4)OCO5)cc3[C@@H]2C[C@@H]1N(C)C(=O)c1cccc(Cl)c1 | x | x | n | x | x | x | x
COc1ccc(-n2nnnc2C(c2cccc(OC)c2OC)N2CCN(C/C=C/c3ccccc3)CC2)cc1 (stereo not drawn) | x | x | n | x | x | x | x
SMILES | OX1R antag-1 | GPR7 antag | GalR3 antagonist | OX1R antag-2 | CHO parental Ca | GPR7 antag conf | MCHR1 antag
Cc1cccn2c(=O)c3cc(C(N)=S)c(=N)n(CCCOC(C)C)c3nc12 | n | n | n | n | n | x | x
COc1ccc(C=O)cc1OS(=O)(=O)c1ccc(NC(C)=O)cc1 | n | n | n | n | n | x | x
COc1ccc(-c2cc(NC=O)c3ncc(-c4cnn(C)c4)n3c2)cc1 | x | x | n | x | x | x | x
CCC(=O)c1cn(CC(=O)Nc2cccc(C)c2C)c2ccccc12 | n | n | n | n | n | x | x
CN(C(=O)c1cccc(NC(=O)Cc2ccc(NC(=O)C3CCN(C(=O)CCc4ccccc4)CC3)cc2)c1)C1CCCC1 | x | x | n | x | x | x | x
COc1ccc(C(CCNCc2ccc(OC)c(OC)c2)c2ccc(F)cc2)cc1 (stereo not drawn) | n | 30.9 | n | n | n | 51.8 | 79.9
CC(=O)c1ccc(-c2ccc(C(=O)NCC(c3ccc(F)cc3)N3CCOCC3)o2)cc1 (stereo not drawn) | n | x | n | n | n | x | x
COc1ccc2c(c1)[n+](=O)c(C(C)=O)c(C)n2[O-] | n | n | n | n | n | x | x
COc1ccc(NC(=O)/C(Cl)=C(/Cl)S(=O)Cc2ccccc2Cl)cn1 (stereo not drawn) | x | 40 | x | x | x | 76 | 91
CCc1cccc(CC)c1NC(=O)COC(=O)C1(c2ccc(Cl)cc2)CCCC1 | n | 42 | n | n | n | 36 | 51
O=C(Nc1ccc(Cl)c(C(F)(F)F)c1)NC1CC2CCCC(C1)N2Cc1ccccc1 (stereo not drawn) | n | 27 | n | n | 37 | 45 | 87
NC(=O)c1c(N)sc2c1CCCC2 | n | 23 | n | n | n | n | n
Cn1cccc1/C=C(/C#N)c1ccc(F)cc1 | n | 26 | n | n | n | n | n
Cc1ccccc1OCC(=O)Nc1cccc2nsnc12 | n | n | n | n | n | x | x
COCCCN1CCN(C2Cc3ccccc3Sc3ccc(Cl)cc32)CC1 (stereo not drawn) | n | 24 | n | n | n | n | 34
CC(C)CCNC(=O)C1CCN(S(=O)(=O)c2ccc3c(c2)CC(C)N3C(=O)C2CC2)CC1 (stereo not drawn) | n | 25 | n | n | n | n | n
Cc1cc(C)cc(C(O)c2ncc(-c3ccc4ccccc4c3)[nH]2)c1 (stereo not drawn) | x | x | n | x | x | x | x
CCNC(=O)C1(C)CCCN(C(=O)c2sc(-c3ccccc3)nc2C)C1 (stereo not drawn) | x | x | n | x | x | x | x
COc1ccc(OC)c(C2=NOC(C(=O)NCC3CCCO3)C2)c1 (stereo not drawn) | n | n | x | n | n | x | x
Cc1cc(NC(=O)COC(=O)c2oc3c(Cl)cccc3c2C)no1 | n | 27 | n | n | n | n | 37
O=C1/C(=C\c2cc([N+](=O)[O-])ccc2O)SC(=S)N1Cc1ccc(Cl)cc1 | n | 35 | n | 68 | 62 | 47 | 86
Cc1c(C(=O)NCc2cccs2)sc(=O)n1Cc1ccc(S(C)(=O)=O)cc1 | x | x | n | x | x | x | x
COc1ccc(OCC(O)Cn2c(=N)n(Cc3ccccc3)c3ccccc32)cc1 (stereo not drawn) | n | 38 | n | n | n | 31 | 57

Compound activity from PubChem BioAssay.
